# Results published in ChEMBL document CHEMBL3861960, “Leoligin, the Major Lignan from Edelweiss (Leontopodium nivale subsp. alpinum), Promotes Cholesterol Efflux from THP-1 Macrophages” (J Nat Prod, 2016).
# Activity calls are given as the source filed them. No cut-off for these calls is given here.
# Experiments:
# [1] = Upregulation of ABCA1 mRNA expression in human THP1 cells at 10 uM after 24 hrs by qPCR method relative to control; format: functional, cell-based; settings: THP-1
# Outline: (§1)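 THP-1 macrophages treated for 24 h with 10 μM compound, 10 μM pioglitazone or DMSO. Total RNA extracted and converted to cDNA; ABCA1 or ABCG1 measured by SYBR Green qPCR and expressed relative to 18S. Mean ± SD of four independent experiments; one-way ANOVA with Bonferroni test against DMSO.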
# [2] = Upregulation of ABCG1 mRNA expression in human THP1 cells at 10 uM after 24 hrs by qPCR method relative to control; format: functional, cell-based; settings: THP-1; outline: as §1
smiles,measurement,setting,value
CCc1ccc(CCOc2ccc(CC3SC(=O)NC3=O)cc2)nc1 (configuration not stated),Activity,[1],Active
same,Activity,[2],Active
